This note sets out measurements from ChEMBL document CHEMBL3244152, “Pivaloyl esters of N,N-dialkylated dopamine congeners. Central dopamine-receptor stimulating activity” (1978).

Experiment [1] has as its system Rattus norvegicus. Kind of experiment: Stimulation of dopamine receptor in sc dosed Sprague-Dawley rat assessed as reduction in Dopa accumulation in limbic forebrain by spectrofluorimetry. It is filed as functional. As to conditions: Limbic system, read-out: ID50 (the source's name). The essentials:
(§1)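 Pooled regions from two brains went to perchloric acid extraction, cation exchange and Dopa spectrofluorimetry. Dose giving 50% Dopa decrease came from least-squares double-reciprocal plots (1/% change vs 1/dose).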

The subject of experiment [2] is Rattus norvegicus. Kind of experiment: Stimulation of dopamine receptor in sc dosed Sprague-Dawley rat assessed as reduction in Dopa accumulation in straitum by spectrofluorimetry. It is filed as functional. As to conditions: read-out: ID50 (the source's name). The essentials:
as §1

Experiment [3] deals with Rattus norvegicus. In words: Effect on motor activity in reserpinized Sprague-Dawley rat assessed as stereotyped movements at 2 umolkg, sc measured every 5 mins for 2 hrs by motility meter method. It is filed as functional, organism-based. The essentials: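 Male Sprague-Dawley rats (200–350 g) given reserpine 10 mg/kg ip 6 h before testing. Drug dissolved in saline (0.9%), neutral pH, 10 mL/kg, injected sc in the neck. Each rat then placed alone in a test cage inside a motility meter. Counts were recorded per 5-min period for 2 h, with gross behavior watched through a mirror. Means, n = 4-5.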

Experiment [4] has as its system Rattus norvegicus. Kind of experiment: Effect on motor activity in reserpinized Sprague-Dawley rat assessed as stereotyped movements at 200 umolkg, po measured every 5 mins for 2 hrs by motility meter method. Format: functional, organism-based. The essentials:
(§2)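 Male Sprague-Dawley rats (200–350 g) were given reserpine 10 mg/kg ip 6 h before testing. Drug in 0.9% saline (neutral pH, 10 mL/kg) was given at 20 μmol/kg sc in the neck or 200 μmol/kg po by stomach tube. Rats were caged singly in motility meters at once, with counts recorded per 5-min period over 2 h; means n = 4-5.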

The test system of experiment [5] is Rattus norvegicus. In words: Effect on motor activity in reserpinized Sprague-Dawley rat assessed as stereotyped movements at 20 umolkg, sc measured every 5 mins for 2 hrs by motility meter method. It is filed as functional, organism-based. The essentials: as §2
Experiment [6] has as its system Rattus norvegicus. In words: Effect on motor activity in reserpinized Sprague-Dawley rat assessed as stereotyped movements at 20 umolkg, sc measured up to 10 mins by motility meter method. Format: functional, organism-based. The essentials:
as §2

Experiment [7] has as its system Rattus norvegicus. In words: Stimulation of dopamine receptor in Sprague-Dawley rat assessed as reduction in Dopa accumulation in at 1 mg/kg, sc by spectrofluorimetry. Format: functional, organism-based. Set-up: dose 1 mg/kg.

Calls of active or inactive are those of the source. The calls are words filed in the database; no cut-off is given here.

For the compound `CN1CCc2cccc3c2[C@H]1Cc1ccc(O)c(O)c1-3` [APOMORPHINE], the ED50 with Rattus norvegicus [1] and in the experiment on Rattus norvegicus [2] was 0.23 µmol/kg in each case. Further, the outcome in the experiment on Rattus norvegicus [3] was Active.

For `CCN(CC)CCc1ccc(OC(=O)C(C)(C)C)c(OC(=O)C(C)(C)C)c1`, the ED50 in the experiment on Rattus norvegicus [1] and in the experiment with Rattus norvegicus [2] was > 27 µmol/kg throughout. The outcome with Rattus norvegicus [4] and with Rattus norvegicus [5] was inactive.

On to `CCCCN(CCCC)CCc1ccc(OC(=O)C(C)(C)C)c(OC(=O)C(C)(C)C)c1`, for which the ED50 in the experiment with Rattus norvegicus [1] and in the experiment with Rattus norvegicus [2] was > 180 µmol/kg each time. For the same compound, the result with Rattus norvegicus [4] and in the experiment with Rattus norvegicus [5] was inactive.

On to `CN(C)CCc1ccc(OC(=O)C(C)(C)C)c(OC(=O)C(C)(C)C)c1`, for which the ED50 in the experiment with Rattus norvegicus [1] and with Rattus norvegicus [2] was > 45 µmol/kg in each case. For the same compound, the outcome in the experiment on Rattus norvegicus [4] and in the experiment with Rattus norvegicus [5] was inactive.

Turning to `CN1CCc2cccc3c2[C@H]1Cc1ccc(OC(=O)C(C)(C)C)c(OC(=O)C(C)(C)C)c1-3`, the outcome in the experiment on Rattus norvegicus [3] was Active.

With `CCCN(CCC)CCc1cccc(O)c1`, the ED50 was determined as 5.7 µmol/kg in the experiment with Rattus norvegicus [1] and 1.8 µmol/kg in the experiment on Rattus norvegicus [2]. Moreover, the outcome in the experiment with Rattus norvegicus [4] was inactive. Besides, the outcome in the experiment on Rattus norvegicus [5] was Active.

With `CCCN(CCC)CCc1cccc(OC)c1`, the ED50 in the experiment with Rattus norvegicus [1] and with Rattus norvegicus [2] was > 45 µmol/kg throughout. Further, the result with Rattus norvegicus [4] and in the experiment on Rattus norvegicus [5] was inactive.

Regarding `CCCN(CCC)CCc1cccc(OC(=O)C(C)(C)C)c1`, the ED50 with Rattus norvegicus [1] is 2.7 µmol/kg; in the experiment on Rattus norvegicus [2], 1.8 µmol/kg. Also, the outcome with Rattus norvegicus [4] and in the experiment with Rattus norvegicus [6] was inactive. In addition, the outcome in the experiment on Rattus norvegicus [5] was Active.

With `CC(N)Cc1ccccc1` (configuration not stated), the outcome in the experiment on Rattus norvegicus [7] was inactive.

In the case of `CCCN(CCC)CCc1ccc(O)c(O)c1`, the ED50 in the experiment on Rattus norvegicus [1] came to 25 µmol/kg; with Rattus norvegicus [2], 20 µmol/kg. For the same compound, the result in the experiment on Rattus norvegicus [4] was inactive.

For `CCCN(CCC)CCc1ccc(OC(=O)C(C)(C)C)c(OC(=O)C(C)(C)C)c1`, the ED50 was found to be 28 µmol/kg in the experiment with Rattus norvegicus [1] and 33 µmol/kg with Rattus norvegicus [2]. Moreover, the outcome with Rattus norvegicus [4] was inactive. For the same compound, the result in the experiment with Rattus norvegicus [5] was Active.
